Screens from PubChem.
PPC-1+TRAIL kill – compounds killing PPC-1 cancer cells with TRAIL present (potentiator screen, no TRAIL-free arm); actives 0.41% (n = 220,000); PPC-1 cells + TRAIL, ATPLite viability luminescence; AID 1443; cell killing (% activity), % at 4 µM or 5 µM;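 active = cell killing above 50% in the first pass at 4 µM, then a duplicate retest at 5 µM averaging 50% or more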;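 also: plate controls were cells with TRAIL plus DMSO for no effect and medium-only wells lacking cells for full effect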
FLuc act counter – affects firefly luciferase, flagging false hits in luciferase stimulation screens; ATPlite luciferase biochemical, luminescence, 10 min; 0 = ATP-free wells, 1 = DMSO control; activation factor at 10 µM; 200,000 tested, under 10 active; AID 1027;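 active = luciferase activation factor, scaled between plate controls, of at least 2 with compound at 10 µM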
Target sequence (P08659 whole entry, looked up): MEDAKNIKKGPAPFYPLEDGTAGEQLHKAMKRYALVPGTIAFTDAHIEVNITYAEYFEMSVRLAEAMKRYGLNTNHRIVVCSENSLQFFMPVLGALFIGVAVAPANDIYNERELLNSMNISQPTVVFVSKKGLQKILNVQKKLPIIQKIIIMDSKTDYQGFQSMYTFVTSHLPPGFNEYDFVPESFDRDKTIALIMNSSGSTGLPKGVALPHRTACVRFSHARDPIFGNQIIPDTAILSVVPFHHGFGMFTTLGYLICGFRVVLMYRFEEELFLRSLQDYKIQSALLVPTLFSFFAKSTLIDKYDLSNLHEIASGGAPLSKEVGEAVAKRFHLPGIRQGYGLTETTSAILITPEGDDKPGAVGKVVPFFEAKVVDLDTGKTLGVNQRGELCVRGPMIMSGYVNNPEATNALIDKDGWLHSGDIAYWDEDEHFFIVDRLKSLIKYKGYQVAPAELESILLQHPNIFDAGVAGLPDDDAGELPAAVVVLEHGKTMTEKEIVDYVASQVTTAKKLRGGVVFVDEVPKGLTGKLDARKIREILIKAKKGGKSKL
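Material: Luciferase/luciferin reagent mix | Doses: Test compounds dosed from 2 mM stocks in 100% DMSO | Timing: 10 min incubation after luciferase reagent addition, room temperature | Measured by: Luminescence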
FLuc inhib CS – inhibits firefly luciferase, flagging false hits in luciferase inhibition screens; P08659; AID 1006; ATPLite firefly luciferase biochemical luminescence, 10 min; actives 1.5% (n = 200,000); inhibition, % at 10 µM;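 active = inhibition above about 50% when tested at 10 µM, limit read from the data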
beta cell repl – MIN6 beta-cell proliferation induction; MIN6 cells proliferation, ATPlite luminescence, 48 h; cells starved in 0.2% serum; 100% = growth in 10% serum; proliferation, % at 10 µM; actives 0.29% (n = 330,000); AID 2380;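 active = compounds whose signal lies at least 3.5 SD above the mean of all wells on their plate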;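 also: 0% = DMSO-treated cells in low-serum medium and 100% = 10% serum control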
hiPSC survival – enhancers of human iPSC single-cell survival | hiPSC single-cell survival, ATPlite luminescence; 100% = ROCK inhibitor wells, 0% = DMSO | survival enhancement, % at 20 µM | actives 0.044% (n = 360,000) | AID 602274; in the data active = survival enhancement above about 18%;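 also: cells exposed to compounds for 16 hours before the ATP read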
TRAIL sens C8 – sensitizes caspase-8 expressing cells to TRAIL | NB7+C8 cells + TRAIL, ATPlite viability luminescence | actives 1% (n = 360,000) | inhibition (viability loss, TRAIL sensitization), % at 10 µM;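 active = compounds causing at least 50% loss of cell viability in the single-dose screen, relative to plate controls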
PPC1 cytotox – PPC-1 cell cytotoxicity; shares compounds with PPC-1+TRAIL kill; PPC-1 viability, ATPlite luminescence, overnight; cytotoxicity, % at 5 µM; actives 50% (n = 1,200);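 active = reconfirmed compounds whose average cytotoxicity reaches 50% or more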;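 also: 0% = DMSO-treated cells and 100% = wells holding medium but no cells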
* hit, by the source's call; · = no result shown. Hits are enriched below; roughly 1.8% of the tested compounds scored in any of these assays.

SMILES	PPC-1+TRAIL kill	FLuc act counter	FLuc inhib CS	beta cell repl	hiPSC survival	TRAIL sens C8	PPC1 cytotox
COc1ccc(-n2cnnc2SCC(=O)c2cc(C)n(Cc3cccs3)c2C)cc1	3	1	-2	2	-2	9	2
O=C(Nc1nsc(-c2ccccc2)n1)c1cccs1	25	0.2	79*	-2	-4	51*	34
Oc1ccccc1N=Nc1ccccc1O	43	1	1	·	-5	34	41
CN(C)CCCN(C(=O)c1ccc(S(=O)(=O)N(C)C2CCCCC2)cc1)c1nc2ccc(F)cc2s1	·	·	·	-7	0	23	·
O=C(Nc1nonc1NC(=O)C1CCCCC1)C1CCCCC1	1	1	-5	-6	3	-3	3
CC1(C)CC(=O)c2sc(NC(=O)c3ccccc3)nc2C1	52*	0.1	88*	-5	·	·	52*
Cc1cc(C(=O)Cn2nnc3ccccc3c2=O)c(C)n1-c1ccccc1F	69*	0.1	85*	-4	-4	81*	70*
Cc1cccc(C)c1NC(=O)CN1C(=O)COc2ccccc21	·	·	·	1	0	4	·
Cc1cccc(NC(=O)c2cc3ccccc3oc2=O)c1	·	·	·	-1	-1	28	·
COc1cccc(CN(CC(=O)NCC2CCCO2)C(=O)CNS(=O)(=O)c2ccccc2)c1 (centres undefined)	·	·	·	0	-1	-6	·
CSc1nc(C)cc(SCC(=O)Nc2ccccc2)n1	-8	1	3	-3	0	-2	-14
O=C(Nc1cccc2ccccc12)OCc1cncs1	-3	1	-3	-1	-1	-9	·
CC1(C)CC(=O)c2sc(NC(=O)c3cccs3)nc2C1	77*	0.1	95*	-6	-5	85*	77*
CCOc1ccc(Nc2nc(N)nc(CCl)n2)cc1	95*	·	·	-6	-1	92*	93*
C=CCNC(=S)N/N=C(\C)c1ccccn1	33	1	-1	-6	-4	-7	41
O=C(N=Nc1c(O)[nH]c2ccccc12)c1ccc2c(c1)OCO2	92*	0.1	93*	-6	-6	91*	91*
CC(=O)Cn1cnc2c(cnn2-c2ccc(F)cc2)c1=O	·	·	·	·	-2	1	·
CCOC(=O)c1cc2sccc2n1CC(=O)Nc1ccc(OC)c(OC)c1	9	1	-4	1	-2	6	7
CNc1cccc(-c2cccc(C(=O)N3CCOCC3)c2)n1	·	·	·	·	1	-7	·
C/C(=N\NC(=O)c1ccc(Cl)cc1)c1cccs1	63*	0.1	90*	·	-1	75*	64*
Cc1cc(=O)[nH]c(N=N/C(=N/Nc2ccccc2C)c2ccccc2)n1	42	0.9	10	-4	7	2	36
CCCCn1c(N)c(N(CC)C(=O)COc2ccc(C#N)cc2)c(=O)[nH]c1=O	·	·	·	1	-2	-9	·
Cc1ccc2nc(NCc3ccccc3)[nH]c2c1	13	0.8	24	·	-3	33	·
COc1ccc(/C=C2\Cc3ccccc3C2=O)cc1OC	12	·	·	·	-1	10	·
CN1CCN(CCCNC(=O)c2nnc(Cc3c(F)cccc3Cl)o2)CC1	7	1	-2	0	2	3	16
SMILES	PPC-1+TRAIL kill	FLuc act counter	FLuc inhib CS	beta cell repl	hiPSC survival	TRAIL sens C8	PPC1 cytotox
CN(C)CCNC(=O)/C(=C/c1ccc(-c2cccc([N+](=O)[O-])c2)o1)NC(=O)c1ccccc1	29	1.1	-6	-5	-1	-1	·
CC(=O)Nc1ccc(NC(=O)Cn2cc3c(n2)CCCC3)cc1	-5	1	-1	-6	5	-13	13
COc1cc(S(=O)(=O)Nc2ccccc2)ccc1N=Cc1c(C)[nH]n(-c2ccc(C)cc2)c1=O	38	1	4	-3	·	·	·
CCCCN1C[C@H](Cc2ccccc2)[C@@H](CC(=O)NC)C1=O	·	·	·	·	0	1	·
CCCCCCCn1c2c(c(=N)c3c1CCC3)CCCC2	31	1	-5	·	-4	40	26
NS(=O)(=O)c1ccc(CNC(=O)c2cccnc2Cl)cc1	·	·	·	1	0	2	·
O/N=C(/CCc1ccccc1)c1ccc2c(c1)OCCO2	10	1	1	0	0	-19	·
O=C(Nc1ccc(N2CCOCC2)cc1)c1cn2ccccc2n1	81*	0.1	93*	-6	-5	81*	82*
COc1ccc(CCNC(=O)C2CCCN(S(=O)(=O)c3cccc4nonc34)C2)cc1OC (centres undefined)	-16	1.1	-8	0	-1	-2	-7
Cc1cc(C)c2c3c(c(-c4ccccc4)n2n1)c(=O)n(C)c(=O)n3C	·	·	·	·	0	-22	·
O=C(N/N=C/c1ccc(Cl)c([N+](=O)[O-])c1)c1cc(-c2ccc3c4c(cccc24)CC3)n[nH]1	42	·	·	-6	0	10	33
CC(=O)Nc1ccc(SCC(=O)c2cc(C)n(Cc3cccs3)c2C)cc1	39	1	1	-2	0	39	39
O=C1/C(=C/c2cccnc2)CC/C1=C\c1cccnc1	-6	0.7	33	-4	0	17	·
Cc1cc(C(=O)CN2C(=O)c3ccccc3S2(=O)=O)c(C)n1-c1ccccc1	26	0.4	63*	-3	-2	63*	23
CC(C)(C)NC(=O)C(c1cc2ccccc2o1)n1c(=O)c(-c2ccccc2)nc2ccccc21 (centres undefined)	·	·	·	·	·	0	·
CCc1nc(CN2CCCC(C(=O)c3ccc4c5c(cccc35)CC4)C2)c(C)[nH]1 (centres undefined)	13	1.1	-5	-6	-3	18	17
COc1ccc(/C=C(\NC(=O)c2ccccc2)C(=O)N2CCC(C)CC2)cc1	·	·	·	2	1	-1	·
Cc1cc2nc(-c3ccc(SCC(=O)N4CCOCC4)nc3)[nH]c2cc1C	58*	0.3	73*	-5	-3	68*	58*
CCC(CNc1cc(OC)cc2cccnc12)NC1CCCCC1 (centres undefined)	-3	·	·	·	-1	26	-16
Cc1cccc(N(C(=O)CNC(=O)c2ccco2)C(C(=O)NC2CCCCC2)c2cccnc2)c1 (centres undefined)	·	·	·	0	0	0	·
CCN(CC(=O)Nc1ccccc1OC)C(=O)CC1CCCC1	·	·	·	-2	0	-27	·
O=C(COC(=O)c1cccc(O)c1)Nc1ccc(N2CCOCC2)cc1	·	·	·	1	0	8	·
COc1ccc(-c2nc3ccccc3o2)cc1OC	·	·	·	-3	0	8	·
O=C(CN1C(=O)NC2(CCCC2)C1=O)OCc1ccc(Cl)cc1Cl	·	·	·	4	0	7	·
